In data set [1] the target is T1, human liver cathepsin B (Homo sapiens, UniProt P07858). Put plainly: Cathepsin B-mediated polymer degradation. The format is in vitro ADME. The following applies: for Cathepsin B degradation of polymer (in words): 44 μg/mL polymer, 1.28 μg/mL cathepsin B, acetate pH 5, 37 °C, SEC; for Degradation Type: Table 1 summary of peptidase susceptibility of copolymer. In outline:
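HPMA-oligolysine copolymers were made by RAFT polymerization. Cathepsin B was pre-activated with DTT/EDTA at 37 °C for 15 min, then used in pH 5 acetate/EDTA buffer at 1.28 μg/mL final. Polymer was 44 μg/mL final, at 37 °C. Aliquots taken over time were stopped with E-64. Relative differential refractive index profiles from SEC were compared, with supporting MALDI-TOF MS.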

A further data set concerns NIH/3T3 cells. The data set is described as follows: Cytotoxicity by MTS assay, NIH/3T3. The format is cell-based. The following applies: free polymer, 4 hrs exposure, MTS at 48 hrs; four-parameter fit. The essentials: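 Polymers at a range of concentrations were made up in ddH2O and diluted 10-fold into reduced-serum MEM. NIH/3T3 cells were rinsed once with PBS and exposed for 4 hrs. At 48 hrs MTS reagent was added, followed by 3 hrs of incubation and absorbance reading at 490 nm. IC50 was expressed in amine equivalents and obtained by a four-parameter variable-slope nonlinear fit.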

The target in data set [2] is T1, human liver cathepsin B. Put plainly: Polyplex destabilization by DLS under cathepsin B treatment. It is filed as in vitro ADME. To be noted: 4 N:P, 5.33 μg/mL DNA, pH 5, 37 °C. In outline: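 Polyplexes were formed at 4 N:P: pCMV-Luc2 plasmid (0.1 mg/mL in ddH2O) was mixed with an equal volume of polymer for 10 min at room temperature. These were added to pre-activated cathepsin B (1.28 μg/mL final, pH 5 acetate) at 5.33 μg/mL DNA final. The sample sat in a capped cuvette pre-equilibrated at 37 °C. DLS particle size was read every 15 min for 8 hrs.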

Data set [3] has as its target T1, human liver cathepsin B. It is filed as in vitro ADME. To be noted: 4 N:P, 5.33 μg/mL DNA, cathepsin B pH 5, 37 °C; normalized to plasmid-only. In outline:
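Plasmid was pre-labelled with YOYO-1 (dye:base pair 1:50, 1 hr, room temperature) and complexed with polymer at 4 N:P. Polyplexes were incubated with pre-activated cathepsin B (pH 5 acetate, 37 °C) at 5.33 μg/mL DNA final. Timed aliquots were stopped with E-64 and diluted in ddH2O. Fluorescence was read at ex 491/em 509 nm and normalized to uncomplexed plasmid signal.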

On to “HPMA-co-MaAhx(D)FKFLAhx(D)K10 [pH(D)Cath(D)K10]”, for which, in the data set with human liver cathepsin B [1], the “Cathepsin B degradation of polymer (in words)” value is “no degradation” and the “Degradation Type” value is “None”. Further, the “IC50 (μg/mL), NIH/3T3” value in the data set with NIH/3T3 cells amounted to 30.3 µg/mL. Also, the “Polyplex particle size over 8 hrs cathepsin B treatment” value with human liver cathepsin B [2] (DLS every 15 min) was ~ 150 nm.
As for “HPMA-co-MaAhxFKFLAhx(D)K10 [pHCath(D)K10]”, in the data set on NIH/3T3 cells, the “IC50 (μg/mL), NIH/3T3” value was determined as 28.7 µg/mL. The “Polyplex particle size over 8 hrs cathepsin B treatment” value with human liver cathepsin B [2] (DLS every 15 min) was ~ 600 nm.
With HPMA-co-MaAhxFKFLAhxK10 [pHCathK10], on human liver cathepsin B [3], the “YOYO-1 fluorescence relative to free plasmid by 8 hrs of cathepsin B exposure” value stood at 70%. In the data set with human liver cathepsin B [1], the “Degradation Type” value was “Endo/exopeptidase”. Further, the “IC50 (μg/mL), NIH/3T3” value in the data set with NIH/3T3 cells was 29.7 µg/mL. Further, the “Polyplex particle size at start of cathepsin B treatment” value in the data set with human liver cathepsin B [2] (DLS) is ~ 150 nm. Moreover, the “Polyplex particle size after 4 hrs cathepsin B treatment (plateau)” value with human liver cathepsin B [2] (DLS every 15 min) is “about 500 nm”.
On to HPMA-co-MaAhxK10 [reference compound], for which the “Cathepsin B degradation of polymer (in words)” value in the data set with human liver cathepsin B [1] is on record as “observed MW shift over 4hrs is comparable to 10 min with pHCathK10”.

The values above are taken from paper PMC3277802 (Journal of Controlled Release, 2011).
